According to ChEMBL document CHEMBL1131493, “Inhibitors of farnesyl protein transferase. 4-Amido, 4-carbamoyl, and 4-carboxamido derivatives of 1-(8-chloro-6,11-dihydro-5H-benzo[5,6]- cyclohepta[1,2-b]pyridin-11-yl)piperazine and 1-(3-bromo-8-chloro-6,11- dihydro-5H-benzo[5,6]cyclohepta[1,2-b]pyridin-11-yl)piperazine” (J Med Chem, 1998):
Several values for one entry are separate records, joined by “and”; a condition that tells them apart may be missing. Equal entries are not always repeated.

Experiments:
Cynomolgus monkey [1] = experiment: In vivo antitumor efficacy after peroral dose of 10 mg/kg in cynomolgus monkeys expressed as duration for which compound was present above IC50; type: ADME, organism-based, Macaca fascicularis; parameters: dose 10 mg/kg, route oral; conditions: po
Procedure, shortened: (§1)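 Serum pharmacokinetics in nude mice or cynomolgus monkeys after oral (po) or iv dosing. Compounds were given as hydrochloride salts in 20% HPβCD unless otherwise noted. Other formulations were the hydrochloride salt in saline, the micronized free base in 20% HPβCD or corn oil (po) with saline for iv, or the hydrochloride salt in 0.4% methyl cellulose (po).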

[2] = Bioavailability in cynomolgus monkey (dose 5 mg/kg i.v.); type: ADME, organism-based, Macaca fascicularis; conditions: in vivo, iv; procedure, shortened: as §1
[3] = In vivo antitumor efficacy in cynomolgus monkeys 0-48 hr after iv dose of 5 mg/kg expressed as Area under the curve; type: ADME, organism-based, Macaca fascicularis; parameters: time < 48 hr, dose 5 mg/kg, route intravenous; conditions: cynomolgus monkey; procedure, shortened: as §1
[4] = In vivo antitumor efficacy in nude mice 0-24 hr after iv dose of 25 mg/kg expressed as Area under the curve; type: ADME, organism-based; parameters: time < 24 hr, dose 25 mg/kg, route intravenous; conditions: mouse; procedure, shortened: as §1
[5] = target: geranylgeranyltransferase type-I (Rattus norvegicus, UniProt P53610+Q04631); experiment: Inhibition of rat Geranylgeranyl transferase (GGPT); type: protein-complex assay
[6] = In vivo antitumor efficacy in cynomolgus monkeys by injecting a dose of 5 mg/kg, as HCl salt in saline solution,i/v and the serum half-life was determined; type: ADME, organism-based, Macaca fascicularis; parameters: dose 5 mg/kg; conditions: cynomolgus monkey, iv; procedure, shortened: as §1
Mus musculus [7] = experiment: In vivo antitumor efficacy after peroral dose of 25 mg/kg in mice expressed as duration for which compound was present above IC50; type: ADME, organism-based; parameters: dose 25 mg/kg, route oral; conditions: po; procedure, shortened: as §1
[8] = In vivo antitumor efficacy in nude mice 0-24 hr after peroral dose of 25 mg/kg expressed as Area under the curve; type: ADME, organism-based; parameters: time < 24 hr, dose 25 mg/kg, route oral; conditions: nude, mouse, po; procedure, shortened: as §1
[9] = In vivo antitumor efficacy in cynomolgus monkeys 0-48 hr after peroral dose of 5 mg/kg expressed as Area under the curve; type: ADME, organism-based, Macaca fascicularis; parameters: time < 48 hr, dose 5 mg/kg, route oral; conditions: cynomolgus monkey, po; procedure, shortened: as §1
[10] = In vivo antitumor efficacy peroral dose of 25 mg/kg expressed as duration for which compound was present above IC50; type: ADME, organism-based; parameters: dose 25 mg/kg, route oral; conditions: po; procedure, shortened: as §1
[11] = (§2) Maximal plasma concentration in nude mice after 25 mg/kg oral dose; type: ADME, organism-based; parameters: dose 25 mg/kg, route oral; conditions: mouse; procedure, shortened: as §1
[12] = Oral bioavailability in mouse (nude) (dose of 25 mg/kg); type: ADME, organism-based; conditions: in vivo; procedure, shortened: as §1
[13] = (§3) Maximal plasma concentration in cynomolgus monkeys after 10 mg/kg oral dose; type: ADME, organism-based, Macaca fascicularis; parameters: dose 10 mg/kg, route oral; conditions: cynomolgus monkey, plasma; procedure, shortened: as §1
Cynomolgus monkey [14] = experiment: as §3; type: ADME, organism-based, Macaca fascicularis; parameters: dose 10 mg/kg, route oral; conditions: in vivo; procedure, shortened: as §1
[15] = In vivo antitumor efficacy in nude mice after peroral dose of 10 mg/kg expressed as Area under the curve; type: ADME, organism-based; parameters: dose 10 mg/kg, route oral; conditions: mouse, po; procedure, shortened: as §1
[16] = Maximal plasma concentration in cynomolgus monkeys after 5 mg/kg oral dose; type: ADME, organism-based, Macaca fascicularis; parameters: dose 5 mg/kg, route oral; conditions: cynomolgus monkey; procedure, shortened: as §1
Mus musculus [17] = experiment: In vivo antitumor efficacy after peroral dose of 10 mg/kg in mice expressed as duration for which compound was present above IC50; type: ADME, organism-based; parameters: dose 10 mg/kg, route oral; conditions: po; procedure, shortened: as §1
[18] = In vivo antitumor efficacy in cynomolgus monkeys 0-48 hr after peroral dose of 10 mg/kg expressed as Area under the curve; type: ADME, organism-based, Macaca fascicularis; parameters: time < 48 hr, dose 10 mg/kg, route oral; conditions: cynomolgus monkey, po; procedure, shortened: as §1
[19] = In vivo antitumor efficacy in nude mice by injecting a dose of 25 mg/kg iv and serum half-life was determined; type: ADME, organism-based; parameters: dose 25 mg/kg, route intravenous; conditions: mouse; procedure, shortened: as §1
[20] = as §2; type: ADME, organism-based; parameters: dose 25 mg/kg, route oral; conditions: mouse; remark: listed apart in the source
[21] = Bioavailability in cynomolgus monkey (dose 25 mg/kg i.v.); type: ADME, organism-based, Macaca fascicularis; conditions: in vivo, iv; procedure, shortened: as §1
Mus musculus [22] = experiment: In vivo antitumor efficacy in nude mice by injecting a dose of 25 mg/kg, as HCl salt in saline solution, perorally and the duration of action was reported; type: ADME, organism-based; parameters: dose 25 mg/kg, route oral; conditions: po
[23] = In vivo antitumor efficacy in nude mice by injecting a dose of 25 mg/kg, as HCl salt in saline solution, iv and the total drug exposure was determined. (0-24hr); type: ADME, organism-based; parameters: time < 24 hr, dose 25 mg/kg, route intravenous; conditions: mouse
[24] = Oral bioavailability in mouse (nude) (dose 25 mg/kg i.v.); type: ADME, organism-based; conditions: in vivo
[25] = In vivo antitumor efficacy in cynomolgus monkeys by injecting a dose of 25 mg/kg, as HCl salt in saline solution, iv and the total drug exposure was determined. (0-8 hr); type: ADME, organism-based, Macaca fascicularis; parameters: time < 8 hr, dose 25 mg/kg, route intravenous; conditions: cynomolgus monkey; procedure, shortened: as §1
Cynomolgus monkey [26] = experiment: In vivo antitumor efficacy in cynomolgus monkeys by injecting a dose of 25 mg/kg, as HCl salt in saline solution, perorally and the maximum drug concentration was determined; type: ADME, organism-based, Macaca fascicularis; parameters: dose 25 mg/kg, route oral; conditions: po; procedure, shortened: as §1
[27] = In vivo antitumor efficacy in nude mice by injecting a dose of 25 mg/kg, as HCl salt in saline solution, iv and the serum half-life was determined; type: ADME, organism-based; parameters: dose 25 mg/kg, route intravenous; conditions: mouse
[28] = (§4) In vivo antitumor efficacy in cynomolgus monkeys by injecting a dose of 25 mg/kg, as the micronised free base in corn oil, perorally and the total drug exposure was determined (0-8 hr); type: ADME, organism-based, Macaca fascicularis; parameters: time < 8 hr, dose 25 mg/kg, route oral; conditions: cynomolgus monkey, po; procedure, shortened: as §1
Cynomolgus monkey [29] = experiment: as §4; type: ADME, organism-based, Macaca fascicularis; parameters: time < 8 hr, dose 25 mg/kg, route oral; conditions: po, 8 h; procedure, shortened: as §1
[30] = In vivo antitumor efficacy in nude mice by injecting a dose of 25 mg/kg, as HCl salt in saline solution, perorally and the total drug exposure was determined (0-24hr); type: ADME, organism-based; parameters: time < 24 hr, dose 25 mg/kg, route oral; conditions: mouse, po
[31] = (§5) In vivo antitumor efficacy in cynomolgus monkeys by injecting a dose of 25 mg/kg, as HCl salt in saline solution, iv and the serum half-life was determined; type: ADME, organism-based, Macaca fascicularis; parameters: dose 25 mg/kg, route intravenous; conditions: cynomolgus monkey, serum; procedure, shortened: as §1
Cynomolgus monkey [32] = experiment: as §5; type: ADME, organism-based, Macaca fascicularis; parameters: dose 25 mg/kg, route intravenous; conditions: in vivo; procedure, shortened: as §1
[33] = In vivo antitumor efficacy in nude mice by injecting a dose of 25 mg/kg, as HCl salt in saline solution, perorally and the total drug exposure was determined (0-4 hr); type: ADME, organism-based; parameters: time < 4 hr, dose 25 mg/kg, route oral; conditions: mouse, po
[34] = target: T1, Protein farnesyltransferase (Homo sapiens, UniProt P49354+P49356); experiment: Inhibition of Farnesyltransferase from Ras-CVLS or Ras-CVLL in Cos-7 monkey kidney cells; type: cell-based, Chlorocebus aethiops
[35] = target: T1, Protein farnesyltransferase; experiment: In vitro inhibition of farnesyltransferase farnesylation of the H-ras oncogene; type: protein-complex assay
[36] = In vivo antitumor efficacy in nude mice by injecting a dose of 25 mg/kg, as HCl salt in saline solution, iv and the total drug exposure was determined. (0-4 hr); type: ADME, organism-based; parameters: time < 4 hr, dose 25 mg/kg, route intravenous; conditions: mouse

Compound: O=C(Cc1cc[n+]([O-])cc1)N1CCN(C2c3ccc(Cl)cc3CCc3cc(Br)cnc32)CC1 (configuration not stated)
- Time above IC50 (Cynomolgus monkey [1]): 24 h
- bioavailability [2]: 38.5%
- AUC at 48 h [3]: 24400 ng·h/mL
- AUC at 24 h [4]: 23400 ng·h/mL
- IC50 [5]: > 38 µM
- half-life [6]: 2.6 h
- Time above IC50 (Mus musculus [7]): 7 h
- AUC at 24 h [8]: 19600 ng·h/mL
- AUC at 48 h [9]: 9400 ng·h/mL
- Time above IC50 [10]: 6 h
- Cmax [11]: 10000 nM
- bioavailability [12]: 84%
- Cmax [13]: 5700 nM
- Cmax (Cynomolgus monkey [14]): 3000 nM
- AUC [15]: 16700 ng·h/mL
- Cmax [16]: 1200 nM
- Time above IC50 (Mus musculus [17]): 24 h
- AUC at 48 h [18]: 35600 ng·h/mL
- half-life [19]: 1.2 h

Compound: O=C(Cc1cccnc1)N1CCN(C2c3ccc(Cl)cc3CCc3cccnc32)CC1 (configuration not stated)
- Cmax [20]: 3900 nM
- F [21]: 1.4%
- bioavailability [21]: 2.2%
- Time above IC50 (Mus musculus [22]): 0.3 h
- IC50 [5]: > 46 µM
- AUC at 24 h [23]: 1100 ng·h/mL
- bioavailability [24]: 36%
- AUC at 8 h [25]: 48600 ng·h/mL
- Cmax (Cynomolgus monkey [26]): 290 nM and 110 nM
- half-life [27]: 0.2 h
- AUC at 8 h [28]: 450 ng·h/mL
- AUC (Cynomolgus monkey [29]): 1.07 uh ml-1
- AUC at 24 h [30]: 400 ng·h/mL
- half-life [31]: 1.5 h
- T1/2 (Cynomolgus monkey [32]): 1.5 h

Compound: CN1CCC(CC(=O)N2CCN(C3c4ccc(Cl)cc4CCc4cccnc43)CC2)CC1 (configuration not stated)
- Cmax [20]: 1400 nM
- AUC at 4 h [33]: 1300 ng·h/mL
- Time above IC50 (Mus musculus [22]): 4 h
- IC50 [34]: 0.93 µM
- bioavailability [12]: 32%
- half-life [27]: > 1 h
- IC50 [35]: 1.4 µM
- AUC at 4 h [36]: 4100 ng·h/mL
